According to ChEMBL document CHEMBL1123057, “gamma-Aminobutyric acid esters. 2. Synthesis, brain uptake, and pharmacological properties of lipid esters of gamma-aminobutyric acid” (J Med Chem, 1985):

Key:
Mus musculus [1] = assay: Ability to penetrate the blood-brain barrier of mice was evaluated by measuring the brain penetration index (BPI) at dose 3-39 mg/Kg, administered subcutaneously; range is 0.04-1.81; type: functional, organism-based
[2] = Octanol:water partition coefficient is evaluated; type: physicochemical
Mus musculus [3] = assay: Percent amount of compound was determined in liver per gram of tissue after 5 min of administration at a dose of 3-39 mg/Kg; range is 4.2-165; type: functional, organism-based
Mus musculus [4] = assay: BPI index was determined at 5 min after subcutaneous administration; type: functional
In short: (§1)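 Balb-c mice (20 ± 2 g) received a single sc injection of the ¹⁴C-labeled ester in 0.5 mL of 25% propylene glycol in water. Brain and liver were removed at 5 min, weighed and homogenized in urea/SDS/EDTA phosphate protein solvent (pH 7.6). Aliquots were counted for ¹⁴C by liquid scintillation. BPI = brain amount per g as % of liver amount per g. Mean ± SEM, n = 3.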

Mus musculus [5] = assay: Compound was evaluated for the effect on the uptake in mouse brain, at dose 78 mg/kg (ip) after a time period of 5 min; type: functional, organism-based; parameters: dose 78 mg/kg
In short: (§2)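 Mice received a single systemic dose (ip or sc) of ¹⁴C-labeled compound in 0.5 mL of 0.14 N saline or 25% propylene glycol/water, depending on the compound. Brain was taken at the stated time and homogenized in 8 mL of 1% SDS/6 M urea/EDTA in 0.03 M phosphate (pH 7.4). Aliquots were counted by liquid scintillation and expressed as nmol/g brain.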

Mus musculus [6] = assay: Percent amount of compound was determined in liver per gram of tissue after 5 min of administration at a dose of 67 mg/kg; type: functional, organism-based; parameters: dose 67 mg/kg; in short: as §1
Mus musculus [7] = assay: Compound was evaluated for the effect on the uptake in mouse brain, at dose 78 mg/Kg (ip) after a time period of 30 min; type: functional, organism-based; in short: as §2
Mus musculus [8] = assay: Compound was evaluated for the effect on the uptake in mouse brain, at dose 78 mg/Kg (ip) after a time period of 15 min; type: functional, organism-based; in short: as §2
Mus musculus [9] = assay: Ability to penetrate the blood-brain barrier of mice was evaluated by measuring the brain penetration index (BPI) at dose 67 mg/Kg, administered subcutaneously; type: functional, organism-based; in short: as §1
Mus musculus [10] = assay: BPI index was determined at 5 min after subcutaneous administration to mice; type: functional; in short: as §1

| SMILES | Uptake (Mus musculus [1]) | K [2] | Uptake (Mus musculus [3]) | BPI (Mus musculus [4]) | Uptake (Mus musculus [5]) | Uptake (Mus musculus [6]) | Uptake (Mus musculus [7]) | Uptake (Mus musculus [8]) | Uptake (Mus musculus [9]) | BPI (Mus musculus [10]) |
| --- | --- | --- | --- | --- | --- | --- | --- | --- | --- | --- |
| NCCCC(=O)O [GAMMA-AMINOBUTYRIC ACID] | 0.04 nM/g | 0.004 | 4.2 nM/g | 0.96 | – | – | – | – | – | – |
| NCCCC(=O)OCC(O)CO.O=C(O)C(F)(F)F (stereo unspecified) | – | 0.01 | – | – | 4.8 nM/g | 157 nM/g | 16.4 nM/g | 14 nM/g | 4.8 nM/g | 3 |
